From PubChem
An excerpt weighted towards active compounds, which were near 2.4% of everything screened.
MT1-MMP act inh – MT1-MMP (human) activation inhibition | actives 0.061% (n = 360,000) | AID 651647 | GFP/RFP ratio change, % at 20 µM | HT1080 RFP-PRO-GFP cells, GFP/RFP ratio fluorescence, overnight; percent of plate control window, DMSO zero;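 active = GFP/RFP ratio change of at least 30% with cell ATP level not reduced by more than half and red fluorescence within 50% of control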
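system = RFP-PRO-GFP reporter HT1080 cells | dosing = 20 µM single dose, 1% DMSO | timing = overnight cell settling, then overnight compound exposure, 37 °C, 5% CO2 | read-out basis = GFP/RFP fluorescence ratio | controls = DMSO and RFP-L50D-GFP cell wells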
MIN6 prolif – MIN6 beta-cell proliferation induction | MIN6 cells proliferation, ATPlite luminescence, 48 h; cells starved in 0.2% serum; 100% = growth in 10% serum | proliferation, % at 10 µM | actives 0.29% (n = 330,000) | AID 2380;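 active = compounds whose signal lies at least 3.5 SD above the mean of all wells on their plate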;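 note: 0% = DMSO-treated cells in low-serum medium and 100% = 10% serum control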
NRP1-CendR mod – modulators of CendR peptide binding to human neuropilin-1 | O14786 | inhibition, % at 25 µM | actives 0.85% (n = 360,000) | FAM-RPARPAR peptide binding to NRP-1, fluorescence polarization | AID 602438;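 active = inhibition or corrected inhibition above about 18%, plus a signal ratio from 0.5 to 1.5, limit read from the data, passing the limit was not always enough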
DAGLB inh – blocks human DAGLB lipase activity | HEK293T DAGLB membrane lysate, EnzChek fluorogenic substrate | AID 504411 | inhibition, % at 5.17 µM | actives 0.059% (n = 340,000); in the data active = inhibition above about 34%;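 note: 0% = enzyme with vehicle and 100% = wells lacking enzyme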
SENP1 FRET inh – blocks the human SENP1 SUMO protease catalytic domain; Q9P0U3; recombinant SENP1 catalytic domain, CyPet-SUMO1-YPet FRET cleavage; inhibition, % at 10 µM; actives 0.21% (n = 360,000);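 active = inhibition at least 30% at 10 µM, raw YFP signal under a set limit, fluorescence ratio 0.5 to 1.5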;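 note: 0% = enzyme with DMSO and 100% = no enzyme wells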
Target sequence (Q9P0U3 419-644 limits assumed): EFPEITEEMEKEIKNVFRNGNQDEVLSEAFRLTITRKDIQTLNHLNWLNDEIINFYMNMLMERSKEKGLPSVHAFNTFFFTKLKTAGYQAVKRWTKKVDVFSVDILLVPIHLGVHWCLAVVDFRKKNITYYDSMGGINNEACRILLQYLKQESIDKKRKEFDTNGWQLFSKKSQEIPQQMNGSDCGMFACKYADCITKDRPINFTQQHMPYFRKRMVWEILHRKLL
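Material – human SENP1 catalytic domain · Input – SENP1 enzyme, 20 pM final · Compound dosing – single concentration of 10 µM compound, 0.5% DMSO final · Timing – enzyme reaction for 50 min at room temperature, dark · Measured by – FRET fluorescence in CFP and YFP emission channels · Control set – no-enzyme wells low, DMSO-plus-enzyme wells high control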
Myeloid diff MLP – compounds promoting myeloid differentiation. ER-HoxA9 myeloid progenitors, lysozyme-GFP differentiation, flow cytometry. calls only at 10 µM. actives 1% (n = 360,000);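 active = normalized GFP-positive differentiation at or above the plate's own cutoff, the solvent-only control mean plus 3 SD; inconclusive = no clear call, values can overlap the other calls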;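 note: cells exposed to compound for four days before flow analysis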
DAGLB confirm – DAGLB (human) inhibition, confirmation screen; shares compounds with DAGLB inh; inhibition, % at 5.17 µM; actives 73% (n = 190); HEK293T DAGLB membrane lysate, EnzChek fluorogenic substrate;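 active = mean inhibition over triplicate wells above a set limit taken from the primary lipase screen, cut at about 34% in these data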;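 note: 0% = DAGLB with DMSO and 100% = wells lacking DAGLB enzyme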
SENP1 inh conf – SENP1 (human) inhibition, single concentration confirmation. shares compounds with SENP1 FRET inh. recombinant SENP1, CyPet-SUMO1-YPet FRET cleavage. inhibition, % at 10 µM. actives 34% (n = 520). AID 651678; in the data active = inhibition mostly above about 35%, no sharp cut-off; inactive = mostly below about 32%;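 note: 0% = enzyme with DMSO and 100% = no enzyme control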
SENP1 kinetic – SENP1 (human) inhibition, kinetic confirmation; shares compounds with SENP1 FRET inh; recombinant SENP1, CyPet-SUMO1-YPet FRET kinetic cleavage; inhibition, % at 10 µM; actives 26% (n = 520); in the data active = inhibition mostly above about 32%, no sharp cut-off; inactive = mostly below about 29%;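 note: 0% = DMSO with enzyme and 100% = no enzyme substrate only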
Myeloid diff – myeloid differentiation induction. shares compounds with Myeloid diff MLP. ER-HoxA9 myeloid progenitors, GFP/Mac1 double-positive flow. calls only. actives 2% (n = 2,300);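 active = share of green or green-and-red cells above 9 and 9% in run 1 or 4 and 3% in run 2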
GFP autofluor – flagged as fluorescent in myeloid differentiation counter-screen; shares compounds with Myeloid diff MLP; ER-HoxA9 myeloid progenitors, no estrogen, GFP autofluorescence flow cytometry; vehicle wells 0%, positive control 100%; fluorescence response, % (test concentration not listed); actives 7.4% (n = 2,300); AID 651707;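 active = over 5% cells positive for green fluorescent reporter, or over 2% positive for both it and APC stain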;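 note: range taken on the double positive population between DMSO and positive control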
MT1-MMP conf – MT1-MMP (human) activation inhibition, single-concentration validation. shares compounds with MT1-MMP act inh. HT1080 RFP-PRO-GFP cells, GFP and RFP fluorescence ratio, overnight. inhibition, % at 20 µM. actives 10% (n = 200). AID 652235;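 active = inhibition of at least 50% in the primary cell screen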
Active calls of the source: *; i = inactive; u = inconclusive; x = no result given; + = active, no number.

SMILES | MT1-MMP act inh | MIN6 prolif | NRP1-CendR mod | DAGLB inh | SENP1 FRET inh | Myeloid diff MLP | DAGLB confirm | others
COc1ccc(S(=O)(=O)N2C3CCC2CC(NC(=O)C2CC2)C3)cc1 (stereo unspecified) | -2 | -3 | 1 | -2 | 4 | i | x | Myeloid diff=i;GFP autofluor=0
O=[N+]([O-])c1ccc(/C=N/Nc2ccc3ccccc3c2)o1 | -30 | -4 | -46 | 48* | 38* | + | 63* | Myeloid diff=i;GFP autofluor=8.1*
CC(C(=O)NC(C)(C)C)n1c(-c2ccc3c(c2)OCO3)nc2ccccc21 (stereo unspecified) | 7 | x | -2 | x | -3 | i | x
Oc1ccc(N=Nc2nc(-c3ccccc3)c(-c3ccccc3)[nH]2)cc1 | 9 | -5 | -96 | 38* | 39* | i | 31
Cc1ccc(CNC(=O)CCCC(=O)Nc2cc(C)on2)cc1 | -1 | -4 | 0 | 0 | 0 | i | x
CCN(CC)c1ccc(C(=C2C=CC(=[N+](CC)CC)C=C2)c2ccc(N(CC)CC)cc2)cc1 | 143* | x | 30* | 53* | -4 | x | 105* | MT1-MMP conf=126*
Cc1ccc(C2C(/C=C3/SC(=S)NC3=O)=C(c3cccs3)Oc3ccccc32)cc1 (stereo unspecified) | -20 | -4 | -51 | 39* | 23 | x | 44*
N#CC1C(=O)NC(=O)C(C#N)C12CCCCC2 (stereo unspecified) | 10 | x | -1 | x | 1 | i | x
CCc1ccc(S(=O)(=O)/N=C2\C=C(Nc3cccc(C(=O)O)c3)C(=O)c3ccccc32)cc1 | 15 | -3 | 41* | 47* | 2 | x | 30
Nc1nc(-c2ccccc2)c(N=Nc2ccc(Cl)cc2)s1 | 27 | -1 | -4 | 51* | 7 | i | 84*
CC(=O)c1c(C)oc2ccc(NS(=O)(=O)c3ccc(O)c(C(=O)O)c3)cc12 | 4 | -1 | -13 | 57* | -1 | i | 53*
CCOC(=O)C(=CNc1cc(C)nn1-c1ccccc1)C(=O)OCC | 2 | 1 | -16 | 0 | 0 | i | x | Myeloid diff=i;GFP autofluor=0
Nc1cc2c(cc1[N+](=O)[O-])-c1ccccc1C2=NO | -16 | x | -50 | 35* | 32* | u | 32 | SENP1 inh conf=36;SENP1 kinetic=11
C=CCOC(=O)C1=C[C@@H](c2coc3ccccc3c2=O)C[C@@H](OCCCCO)O1 | -6 | 7 | -12 | 1 | 11 | i | x | Myeloid diff=i;GFP autofluor=0
Cc1ccc(S(=O)(=O)Nc2ccc(C(=O)Nc3cc(C)on3)cc2)cc1 | 1 | 0 | -9 | 0 | 1 | i | x
Cc1cccc(C(=O)N/N=C/c2ccc(OC3CSC3)cc2)c1 | 14 | -4 | 14 | -7 | 1 | i | x | Myeloid diff=i;GFP autofluor=3
N#CC(C#N)=NNc1ccc([N+](=O)[O-])cc1 | 33* | -3 | -38 | 39* | 14 | i | 58* | MT1-MMP conf=26
